How the values were obtained:
[1] = target: Non-receptor tyrosine-protein kinase TYK2 (Homo sapiens) (UniProt P29597); test: Inhibition of JH1 catalytic domain of TYK2 (unknown origin) at 1 uM relative to control; conditions: values are per cent of control
Procedure, shortened: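 Competitive binding panel (KinomeSCAN) of 100 kinases, with compound tested at 1 µM in duplicate. The read-out was percent inhibition relative to control.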

[2] = target: T1, Serine/threonine-protein kinase PLK4 (Homo sapiens) (UniProt O00444); test: Inhibition of PLK4 (unknown origin) at 1 uM relative to control; conditions: values are per cent of control
T1 sequence (whole entry): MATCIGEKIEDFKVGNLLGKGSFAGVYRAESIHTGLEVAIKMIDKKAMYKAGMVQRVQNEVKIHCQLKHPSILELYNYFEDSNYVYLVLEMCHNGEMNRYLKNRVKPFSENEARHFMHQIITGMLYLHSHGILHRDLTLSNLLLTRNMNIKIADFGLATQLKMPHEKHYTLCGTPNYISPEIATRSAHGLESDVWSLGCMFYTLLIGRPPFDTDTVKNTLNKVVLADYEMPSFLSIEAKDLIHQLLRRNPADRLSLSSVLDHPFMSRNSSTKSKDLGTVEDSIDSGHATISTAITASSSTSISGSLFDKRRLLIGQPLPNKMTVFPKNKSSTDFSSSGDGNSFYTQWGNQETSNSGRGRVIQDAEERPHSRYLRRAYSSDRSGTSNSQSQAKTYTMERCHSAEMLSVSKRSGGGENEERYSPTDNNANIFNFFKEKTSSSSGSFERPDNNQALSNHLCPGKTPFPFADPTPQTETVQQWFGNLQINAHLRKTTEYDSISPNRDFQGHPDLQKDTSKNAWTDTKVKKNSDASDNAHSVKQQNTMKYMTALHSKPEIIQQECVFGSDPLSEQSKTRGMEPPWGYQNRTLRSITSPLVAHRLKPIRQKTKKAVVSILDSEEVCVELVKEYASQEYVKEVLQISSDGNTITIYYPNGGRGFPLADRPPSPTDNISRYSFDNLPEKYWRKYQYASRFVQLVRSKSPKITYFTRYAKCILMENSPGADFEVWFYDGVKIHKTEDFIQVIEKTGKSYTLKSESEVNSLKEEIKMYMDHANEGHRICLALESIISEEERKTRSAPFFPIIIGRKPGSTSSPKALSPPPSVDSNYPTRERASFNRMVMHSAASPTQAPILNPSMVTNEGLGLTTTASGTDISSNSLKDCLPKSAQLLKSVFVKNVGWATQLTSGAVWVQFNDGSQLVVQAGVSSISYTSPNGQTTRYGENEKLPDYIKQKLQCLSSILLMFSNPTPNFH
Procedure, shortened: (§1)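 KinomeSCAN competitive binding panel of 100 kinases; compounds tested at 1 µM in duplicate; read-out is percent […] control.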

[3] = target: T2, Protein kinase C epsilon type (Homo sapiens) (UniProt Q02156); test: Inhibition of PRKCE (unknown origin) at 1 uM relative to control; conditions: values are per cent of control; procedure, shortened: as §1
T2 sequence (whole entry): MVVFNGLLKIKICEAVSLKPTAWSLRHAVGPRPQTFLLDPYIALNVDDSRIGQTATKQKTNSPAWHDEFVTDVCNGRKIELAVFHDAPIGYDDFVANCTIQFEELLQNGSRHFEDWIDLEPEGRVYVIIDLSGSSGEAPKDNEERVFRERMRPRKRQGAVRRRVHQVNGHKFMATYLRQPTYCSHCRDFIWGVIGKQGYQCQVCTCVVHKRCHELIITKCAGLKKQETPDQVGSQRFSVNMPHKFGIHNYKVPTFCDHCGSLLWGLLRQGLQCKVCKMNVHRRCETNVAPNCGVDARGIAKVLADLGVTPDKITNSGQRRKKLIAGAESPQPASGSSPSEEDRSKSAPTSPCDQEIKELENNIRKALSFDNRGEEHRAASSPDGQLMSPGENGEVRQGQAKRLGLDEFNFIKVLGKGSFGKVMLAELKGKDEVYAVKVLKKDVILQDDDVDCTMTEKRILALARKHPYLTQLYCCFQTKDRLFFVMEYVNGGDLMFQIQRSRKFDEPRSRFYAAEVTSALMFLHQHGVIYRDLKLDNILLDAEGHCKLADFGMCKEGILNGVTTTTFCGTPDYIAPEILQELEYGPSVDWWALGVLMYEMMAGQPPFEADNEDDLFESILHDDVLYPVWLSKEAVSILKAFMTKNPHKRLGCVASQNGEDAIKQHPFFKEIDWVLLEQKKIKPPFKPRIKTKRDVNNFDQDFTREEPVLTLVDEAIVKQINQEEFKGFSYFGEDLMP

[4] = target: T3, Dual specificity mitogen-activated protein kinase kinase 5 (Homo sapiens) (UniProt Q13163); test: Inhibition of MEK5 (unknown origin) at 1 uM relative to control; values are per cent of control
T3 sequence (whole entry): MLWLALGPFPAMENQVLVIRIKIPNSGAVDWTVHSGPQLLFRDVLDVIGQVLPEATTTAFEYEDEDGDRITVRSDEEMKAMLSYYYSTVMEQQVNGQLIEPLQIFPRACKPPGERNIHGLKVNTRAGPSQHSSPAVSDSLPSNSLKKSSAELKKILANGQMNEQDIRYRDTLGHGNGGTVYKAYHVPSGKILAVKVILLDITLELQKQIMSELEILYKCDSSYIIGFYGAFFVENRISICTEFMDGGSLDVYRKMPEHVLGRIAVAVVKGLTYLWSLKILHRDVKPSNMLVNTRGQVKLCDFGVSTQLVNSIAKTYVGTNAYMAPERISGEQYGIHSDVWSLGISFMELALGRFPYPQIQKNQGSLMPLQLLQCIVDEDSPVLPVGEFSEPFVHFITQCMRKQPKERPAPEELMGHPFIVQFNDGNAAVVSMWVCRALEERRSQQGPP

[5] = target: Insulin-like growth factor 1 receptor (Homo sapiens) (UniProt P08069); test: Inhibition of IGF1R (unknown origin) at 1 uM relative to control; values are per cent of control
Insulin-like growth factor 1 receptor (Homo sapiens), sequence (P08069 31-736 limits assumed): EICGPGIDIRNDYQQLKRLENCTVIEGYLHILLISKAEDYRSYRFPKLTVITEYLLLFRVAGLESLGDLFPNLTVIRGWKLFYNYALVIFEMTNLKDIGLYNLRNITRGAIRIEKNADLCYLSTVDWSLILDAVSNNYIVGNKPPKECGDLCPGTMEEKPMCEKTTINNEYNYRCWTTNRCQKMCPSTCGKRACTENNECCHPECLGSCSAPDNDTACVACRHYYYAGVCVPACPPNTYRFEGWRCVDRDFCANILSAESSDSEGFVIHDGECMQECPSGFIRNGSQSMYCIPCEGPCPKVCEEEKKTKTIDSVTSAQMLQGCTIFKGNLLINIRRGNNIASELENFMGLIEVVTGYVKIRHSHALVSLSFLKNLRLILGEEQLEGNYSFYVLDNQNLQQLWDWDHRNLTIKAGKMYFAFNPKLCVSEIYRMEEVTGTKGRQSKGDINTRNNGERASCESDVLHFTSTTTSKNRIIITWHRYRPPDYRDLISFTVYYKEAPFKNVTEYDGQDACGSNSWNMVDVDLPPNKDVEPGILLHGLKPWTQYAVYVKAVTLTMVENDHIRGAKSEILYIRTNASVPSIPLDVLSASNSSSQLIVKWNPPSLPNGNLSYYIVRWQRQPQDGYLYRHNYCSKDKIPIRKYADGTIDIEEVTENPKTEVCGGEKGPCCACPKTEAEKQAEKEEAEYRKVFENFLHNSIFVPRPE
Insulin-like growth factor 1 receptor (Homo sapiens), sequence (P08069 741-1367 limits assumed): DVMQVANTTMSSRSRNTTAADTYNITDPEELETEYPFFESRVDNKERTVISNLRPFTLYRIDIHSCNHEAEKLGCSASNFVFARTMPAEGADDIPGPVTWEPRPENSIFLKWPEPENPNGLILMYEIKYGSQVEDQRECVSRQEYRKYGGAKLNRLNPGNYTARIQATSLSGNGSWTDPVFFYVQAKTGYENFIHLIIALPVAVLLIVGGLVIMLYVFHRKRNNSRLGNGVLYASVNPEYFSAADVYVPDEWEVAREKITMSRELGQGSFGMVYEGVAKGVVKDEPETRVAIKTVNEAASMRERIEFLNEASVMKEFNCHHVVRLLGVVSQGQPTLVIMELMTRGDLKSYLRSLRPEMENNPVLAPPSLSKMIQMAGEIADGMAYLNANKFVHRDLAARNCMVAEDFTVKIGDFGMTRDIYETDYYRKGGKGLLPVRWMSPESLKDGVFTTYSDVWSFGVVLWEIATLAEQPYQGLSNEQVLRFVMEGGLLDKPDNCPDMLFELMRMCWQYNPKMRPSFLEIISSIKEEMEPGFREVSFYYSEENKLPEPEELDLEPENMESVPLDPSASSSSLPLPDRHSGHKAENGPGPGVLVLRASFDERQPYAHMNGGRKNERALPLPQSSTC

[6] = target: Calcium/calmodulin-dependent protein kinase type II subunit delta (Homo sapiens) (UniProt Q13557); test: Inhibition of CAMK2D (unknown origin) at 1 uM relative to control; values are per cent of control
Calcium/calmodulin-dependent protein kinase type II subunit delta (Homo sapiens), sequence (Q13557 whole entry): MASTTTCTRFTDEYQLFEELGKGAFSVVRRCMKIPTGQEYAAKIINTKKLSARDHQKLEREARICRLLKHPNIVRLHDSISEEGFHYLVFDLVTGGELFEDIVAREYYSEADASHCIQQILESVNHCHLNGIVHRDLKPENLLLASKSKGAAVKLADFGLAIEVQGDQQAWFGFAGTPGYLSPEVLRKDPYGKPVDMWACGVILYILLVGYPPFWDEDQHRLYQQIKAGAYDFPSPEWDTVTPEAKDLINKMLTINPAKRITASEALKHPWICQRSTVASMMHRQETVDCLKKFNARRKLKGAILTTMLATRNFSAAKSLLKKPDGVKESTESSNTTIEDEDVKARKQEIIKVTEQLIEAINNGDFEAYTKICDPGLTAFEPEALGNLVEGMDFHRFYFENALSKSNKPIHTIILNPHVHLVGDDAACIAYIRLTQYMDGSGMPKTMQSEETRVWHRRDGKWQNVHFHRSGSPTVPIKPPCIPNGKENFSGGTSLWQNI

Non-receptor tyrosine-protein kinase TYK2 (Homo sapiens), sequence (P29597 whole entry, the tested form may be a part): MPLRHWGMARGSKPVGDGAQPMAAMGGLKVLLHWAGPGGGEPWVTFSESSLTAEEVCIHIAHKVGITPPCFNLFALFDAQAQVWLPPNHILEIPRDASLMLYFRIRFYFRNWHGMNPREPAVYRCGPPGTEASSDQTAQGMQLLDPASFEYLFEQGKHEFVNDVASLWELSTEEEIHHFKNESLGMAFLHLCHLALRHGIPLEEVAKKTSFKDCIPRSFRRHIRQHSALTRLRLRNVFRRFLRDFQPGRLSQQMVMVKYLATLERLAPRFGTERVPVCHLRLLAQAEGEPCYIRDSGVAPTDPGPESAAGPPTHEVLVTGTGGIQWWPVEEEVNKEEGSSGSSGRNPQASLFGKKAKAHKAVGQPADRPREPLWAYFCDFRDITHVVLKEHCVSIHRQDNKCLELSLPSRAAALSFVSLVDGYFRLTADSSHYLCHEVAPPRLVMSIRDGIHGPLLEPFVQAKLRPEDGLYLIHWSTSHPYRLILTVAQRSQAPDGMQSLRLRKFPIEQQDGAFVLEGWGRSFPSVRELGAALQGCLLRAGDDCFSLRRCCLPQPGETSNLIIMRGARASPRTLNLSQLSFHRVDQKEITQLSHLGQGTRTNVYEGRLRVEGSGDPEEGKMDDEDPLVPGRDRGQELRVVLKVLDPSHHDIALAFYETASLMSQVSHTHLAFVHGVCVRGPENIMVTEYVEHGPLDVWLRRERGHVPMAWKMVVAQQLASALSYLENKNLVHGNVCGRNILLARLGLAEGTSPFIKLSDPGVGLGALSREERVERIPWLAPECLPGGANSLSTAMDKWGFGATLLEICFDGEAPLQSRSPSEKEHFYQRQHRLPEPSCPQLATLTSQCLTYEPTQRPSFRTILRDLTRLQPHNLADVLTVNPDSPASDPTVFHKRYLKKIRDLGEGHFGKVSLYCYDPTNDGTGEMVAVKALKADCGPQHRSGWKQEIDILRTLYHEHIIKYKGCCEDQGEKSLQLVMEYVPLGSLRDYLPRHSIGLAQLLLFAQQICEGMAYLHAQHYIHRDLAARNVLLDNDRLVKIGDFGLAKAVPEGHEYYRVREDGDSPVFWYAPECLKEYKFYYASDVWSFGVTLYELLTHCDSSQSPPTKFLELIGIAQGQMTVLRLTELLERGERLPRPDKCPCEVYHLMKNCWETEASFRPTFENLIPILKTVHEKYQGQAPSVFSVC

`CCOC(=O)c1sc(-c2ccncc2)nc1O` was tested, and the residual binding, % of control [1] was 100%, the residual binding, % of control [2] was 100% and the residual binding, % of control [3] was 100%. For the same compound, the residual activity [4] was 83%, the residual activity [5] was 85% and the residual activity [6] was 79%.

`COc1ccc(-c2nc(-c3ccnc(N)n3)sc2C(N)=O)c(Cl)c1` showed a residual binding, % of control [1] of 94%, a residual binding, % of control [2] of 100% and a residual binding, % of control [3] of 100%. For the same compound, the residual activity [4] was 80%, the residual activity [5] was 76% and the residual activity [6] was 93%.

`NC(=O)c1sc(-c2ccnc(N)n2)nc1-c1ccc(Cl)cc1Cl` showed a residual binding, % of control [1] of 100%, a residual binding, % of control [2] of 92% and a residual binding, % of control [3] of 73%. For the same compound, the residual activity [4] was 79%, the residual activity [5] was 94% and the residual activity [6] was 90%.
